GSTO1 counter = inhibitors of recombinant GSTO1, primary screen, counter-screen for RBBP9 inhibitor project, biochemical, fluorescence polarization. activity-based probe fluorescence polarization. 300,000 compounds, 1.1% hits. AID 1974, 2009. inhibition, % at 5.96 µM. Glutathione S-transferase omega-1 (Homo sapiens), P78417;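 active = inhibition above the campaign mean inhibition plus 3 SD, cut at about 35% in these data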;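 note: 0% = GSTO1-1 with DMSO and 100% = wells lacking GSTO1-1 enzyme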
Target sequence (P78417 whole entry, looked up): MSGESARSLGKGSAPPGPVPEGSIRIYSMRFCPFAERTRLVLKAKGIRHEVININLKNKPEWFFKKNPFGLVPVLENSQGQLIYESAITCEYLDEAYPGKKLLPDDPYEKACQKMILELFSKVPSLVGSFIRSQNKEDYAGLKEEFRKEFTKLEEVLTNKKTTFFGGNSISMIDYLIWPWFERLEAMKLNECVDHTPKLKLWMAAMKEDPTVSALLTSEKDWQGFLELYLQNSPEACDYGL
Apaf-1 inh = inhibitors of human Apaf-1 apoptosome, primary screen, biochemical, DEVD-Rh110 fluorescence, uHTS; inhibition, % at 20 µM; 330,000 compounds, 0.71% hits; reconstituted apoptosome caspase-3 activity; active = inhibition of at least 40% at 20 µM;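 note: plate controls were DMSO wells for no effect and DEVD-CHO caspase inhibitor wells for full effect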
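System – cell-free apoptosome with Apaf-1, procaspase-3 and caspase-9 · Buffer or medium – pH 7.5 Hepes buffer with CHAPS, BSA, DTT · Also added – cytochrome c with DEVD-Rh110 · Times – 30 min compound preincubation, 50 min activation, room temperature · Technique – Rh110 fluorescence intensity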
PAD4 inh = human PAD4 inhibitors, primary screen, biochemical, fluorescence polarization, 1536-well format; inhibition, % at 6.36 µM; recombinant PAD4, RCA probe fluorescence polarization; 330,000 compounds, 0.41% hits; Protein-arginine deiminase type-4 (Homo sapiens), Q9UM07;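 active = percent inhibition above a cutoff equal to the mean of all tested compounds plus 3 SD, cut at about 15% in these data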;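 note: 0% = PAD4 with RCA probe and DMSO and 100% = probe without PAD4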
Fh CTSL1 inh = Fasciola hepatica cathepsin L1 inhibitors, primary screen, counter-screen for PFM18AAP inhibitor project, biochemical, QFRET, fluorogenic peptide substrate. 300,000 compounds, 0.49% hits. recombinant F. hepatica cathepsin L1, Z-Leu-Arg-MCA fluorescence. AID 1906, 2009. inhibition, % at 5.96 µM;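 active = inhibition above the mean of all tested compounds plus 3 SD, set per screening campaign, cut at about 17% in these data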;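 note: 0% = plate median of test compound wells and 100% = 1 µM Z-Phe-Ala-diazomethylketone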
TDP2 absorb = human TDP2 enzyme inhibitors, primary screen, biochemical, epi absorbance, recombinant enzyme | Tyrosyl-DNA phosphodiesterase 2 (Homo sapiens), O95551 | T5PNP hydrolysis, p-nitrophenol absorbance 415 nm | inhibition, % at 12.8 µM | 370,000 compounds, 0.34% hits | AID 720702, 2013;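 active = inhibition above the mean of all tested compounds plus 3 SD, set per campaign, cut at about 25% in these data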;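 note: 0% = DMSO with enzyme and 100% = buffer with substrate but no TDP2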
Target sequence (O95551 whole entry, looked up): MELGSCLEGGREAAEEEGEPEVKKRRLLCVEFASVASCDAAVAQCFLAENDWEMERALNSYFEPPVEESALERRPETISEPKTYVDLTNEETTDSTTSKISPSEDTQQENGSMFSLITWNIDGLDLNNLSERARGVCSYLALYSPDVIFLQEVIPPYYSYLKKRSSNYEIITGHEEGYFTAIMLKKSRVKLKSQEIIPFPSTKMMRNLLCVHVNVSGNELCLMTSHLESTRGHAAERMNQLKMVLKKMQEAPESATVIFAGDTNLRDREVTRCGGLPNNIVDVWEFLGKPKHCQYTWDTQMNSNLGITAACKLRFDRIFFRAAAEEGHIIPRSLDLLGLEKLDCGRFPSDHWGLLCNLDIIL
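Read-out basis: percent inhibition. System: recombinant human TDP2. Buffer or medium: Mg2+-containing Tris-HCl buffer, pH 7.5. Repeats: single replicate. Timing: reaction 2 h, 37 °C. Benchmarks: high control without enzyme, low control DMSO plus TDP2. Probe or stimulus: 5 mM T5PNP. Doses: 12.8 µM only. Measured by: epi absorbance of p-nitrophenol freed from T5PNP by hydrolysis.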
Apaf-1 inh conf2 = Apaf-1 inhibitors, single-dose retest, confirmation, biochemical, fluorescence, DEVD-Rh110, 20 µM | shares compounds with Apaf-1 inh | reconstituted apoptosome, caspase-3 DEVD-Rh110 fluorescence | inhibition, % at 20 µM | 1,800 compounds, 25% hits | AID 504614, 2011;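 active = mean inhibition of at least 40% at 20 µM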;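 note: plate controls were DMSO wells for no effect and DEVD-CHO caspase inhibitor control wells for full effect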
Rh110 quench = Rh110 fluorescence interference by putative Apaf-1 inhibitors, confirmation, artefact control for Apaf-1 inhibitor project, biochemical, 20 µM. shares compounds with Apaf-1 inh. quenched caspase reaction. activation (fluorescence interference), % at 20 µM. 1,800 tested, under 10 active. AID 504615, 2011;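 active = signal rise of 40% or more at 20 µM, treated as a fluorescence artifact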
Fluor interf inh = fluorescence interference of Apaf-1 inhibitor hits, dose response, artefact control for Apaf-1 inhibitor project | shares compounds with Apaf-1 inh | fluorescence interference counterscreen, Apaf-1 assay format | IC50, µM | 460 tested, under 10 active; call rule not given here
TDP2 confirm = human TDP2 enzyme inhibitors, retest, confirmation, biochemical, epi absorbance, recombinant enzyme | 1,100 compounds, 22% hits | inhibition, % at 12.8 µM | absorbance read-out | shares compounds with TDP2 absorb; in the data active = inhibition above about 25%;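 note: 0% = vehicle with enzyme and 100% = no enzyme buffer only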
An asterisk follows results filed as active; x = no result given. Hits are enriched below; roughly 1.8% of the tested compounds scored in any of these assays.

SMILES | GSTO1 counter | Apaf-1 inh | PAD4 inh | Fh CTSL1 inh | TDP2 absorb | Apaf-1 inh conf2 | Rh110 quench | TDP2 confirm | others
Cc1ccc(C(=O)NC(=S)Nc2cccc3nsnc23)cc1 | 16 | 59* | -4 | -1 | -3 | 16 | 22 | x
O=C(Nc1ccc(F)cc1)OCc1cn(Cc2ccccc2C(F)(F)F)nn1 | x | x | x | x | 0 | x | x | x
COC(=O)[C@]12C[C@H](CC(=O)N3CCN(C(=O)C4CC4)CC3)C(=O)N(Cc3ccccc3)C1=C[C@H](C1CCCC1)O[C@@H]2C | x | x | x | x | 8 | x | x | x
O=C(CNc1cccc2ccccc12)N/N=C/C(Br)=C/c1ccccc1 | 15 | 65* | 2 | 2 | 38* | 2 | 7 | -1
CC(=O)c1ccc2c(c1)C1C=CCC1C(c1ccncc1)N2 (stereo not given) | 44* | 60* | -10 | 4 | 32* | 30 | 7 | 14
CN1c2ccccc2C(C)(C)C12C=Nc1c(cc(N3CCOCC3)c3ccccc13)O2 (stereo not given) | x | 69* | x | x | 53* | 19 | 3 | 12
Cc1ccc(C(=O)NC2(O)C(=O)c3ccccc3C2=O)cc1C | 75* | 97* | 9 | 58* | 73* | 93* | -5 | 75* | Fluor interf inh=>100
O=C(NC1CCCC1)C1(C(=O)C2CC2)CC(c2ccccc2C(F)(F)F)=NO1 (stereo not given) | x | x | x | x | -5 | x | x | x
O=C(C1CCCN1S(=O)(=O)c1cccc([N+](=O)[O-])c1)N1CCN(c2ccccc2)CC1 (stereo not given) | x | x | x | x | 1 | x | x | x
CCOC(=O)N1CCN(C2=C(NS(=O)(=O)c3ccc(NC(C)=O)cc3)C(=O)c3ccccc3C2=O)CC1 | 25 | 83* | -18 | -2 | 28* | 25 | 11 | 24
O=C(OCc1nnc(-c2ccccc2)o1)c1ccc([N+](=O)[O-])s1 | x | 47* | 12 | x | 32* | 21 | -2 | 37*
Cc1cc(C)c(C(N)=O)c(Nc2cccc3ccccc23)n1 | 0 | 96* | 2 | -2 | 25* | 12 | 3 | 8
Cc1c(Cl)cnc(NC(=O)COC(=O)c2ccc([N+](=O)[O-])s2)c1Cl | 30 | 40* | -2 | 59* | 37* | 33 | 0 | 22
CCCCNc1cc(NC(C)=O)cc2cc(OC)c(OC)cc12 | 35* | 62* | -14 | -1 | 30* | 83* | -1 | 29* | Fluor interf inh=>100
CN1CC=C(c2ccc(C(F)(F)F)cc2)N(c2ccc(Br)cc2)C1=O | x | x | x | x | -9 | x | x | x
C#CCOCCOCCOCCNc1nc(N2CCN(C(=O)[C@H](CCC(=O)O)n3cc(C(N)Cc4ccc(O)cc4)nn3)CC2)nc(N2CCN(C(=O)[C@H](Cc3cc4ccccc4[nH]3)n3cc(C(N)[C@H](C)CC)nn3)CC2)n1 (stereo not given in full) | 6 | 7 | 2 | 0 | x | x | x | x
CCOC(=O)CN1C(=O)[C@]2(OCCC=C[C@H]2C)c2ccccc21 | x | x | x | x | 0 | x | x | x
Cc1nn(-c2ccccc2)c(C)c1/C=N\N1CCN(Cc2ccccc2Cl)CC1 | x | x | x | x | 1 | x | x | x
COc1ccc2ccccc2c1-c1c(C(=O)c2ccc(Br)cc2)[nH]c(N)c1C(=O)NC1CCCCC1 | x | x | x | x | -7 | x | x | x
CN1CCN(S(=O)(=O)c2ccc(NC(=O)c3ccccc3F)cc2)CC1 | -3 | -5 | -5 | -3 | 25* | x | x | 4
CC/C(=N/O)c1cnnc(SC)n1 | -7 | 0 | -3 | -3 | -1 | x | x | x
C[n+]1c2cc(N)ccc2cc2ccc(N)cc21 | x | x | x | x | 29* | x | x | 28*
N#Cc1cc2ccc(N3CCOCC3)cc2cc1C#N | 19 | 82* | -6 | 2 | 69* | 10 | 10 | 6
CC1=CC2C3C(=O)N(c4ccccc4)C(=O)C3C1C(=O)C2(O)C(C)C (stereo not given) | x | x | x | x | -1 | x | x | x
CC(Nc1cccc2ccccc12)C(=O)N/N=C/c1ccccn1 (stereo not given) | 10 | 95* | -1 | 4 | 26* | 6 | 8 | 4
SMILES | GSTO1 counter | Apaf-1 inh | PAD4 inh | Fh CTSL1 inh | TDP2 absorb | Apaf-1 inh conf2 | Rh110 quench | TDP2 confirm | others
CC1(C)CC(=O)C=C(Nc2ccccc2NC(=O)c2ccc(F)cc2F)C1 | x | x | x | x | -1 | x | x | x
CCC[C@H]1[C@@H](OC(=O)NCc2ccco2)CC[C@@]23CCCN2C(=O)CCC[C@@H]13 | x | x | x | x | 10 | x | x | x
CC(=O)N1c2ccc(S(=O)(=O)NCCC(=O)Nc3ccc(C)c(Cl)c3)cc2CC1C (stereo not given) | 7 | 4 | -2 | 3 | -11 | x | x | x
Cc1ccc(-n2[nH]c(C)c(/C=N/NC(=O)c3ccc(O)cc3O)c2=O)cc1 | 0 | 11 | -3 | 6 | x | x | x | x
Cn1c(SCC(=O)n2c3c(c4ccccc42)CCCC3)nnc1-c1ccccc1 | 4 | 43* | -2 | 3 | 4 | 35 | -10 | x
COc1ccccc1N1CCN(CCOc2c(OC)cccc2OC)CC1 | -6 | 7 | -4 | -2 | 8 | x | x | x
Cc1[nH]n(-c2ccccc2)c(=O)c1C(C[N+](=O)[O-])c1ccc(F)cc1 (stereo not given) | 59* | 94* | 14 | -2 | 38* | 22 | 9 | 20
O=C(OCc1cn(Cc2cccc(F)c2)nn1)N1CCOCC1 | x | x | x | x | -1 | x | x | x

Screening data deposited in PubChem BioAssay by several laboratories.
